Here are results for three compounds from ChEMBL document CHEMBL1123363, “(5-Amino-1,3-dimethyl-1H-pyrazol-4-yl)(2-fluorophenyl)methanones . A series of novel potential antipsychotic agents” (J Med Chem, 1986).

Assay [1] has as its target T1, Adrenergic receptor alpha-2 (Rattus norvegicus, UniProt P22086+P19328+P22909).
T1 sequence (P22086 whole entry): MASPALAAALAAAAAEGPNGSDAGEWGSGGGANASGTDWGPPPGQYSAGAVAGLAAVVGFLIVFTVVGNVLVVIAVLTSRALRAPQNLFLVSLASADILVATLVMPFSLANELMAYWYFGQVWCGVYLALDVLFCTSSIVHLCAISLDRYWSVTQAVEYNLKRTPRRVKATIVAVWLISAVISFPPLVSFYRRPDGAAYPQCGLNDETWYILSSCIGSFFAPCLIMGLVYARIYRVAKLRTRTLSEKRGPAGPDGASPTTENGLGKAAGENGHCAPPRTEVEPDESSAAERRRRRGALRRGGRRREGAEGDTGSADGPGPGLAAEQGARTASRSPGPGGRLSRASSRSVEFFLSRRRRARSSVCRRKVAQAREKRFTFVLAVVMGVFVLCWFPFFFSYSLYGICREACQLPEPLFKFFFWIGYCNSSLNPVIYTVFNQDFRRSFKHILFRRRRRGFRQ
T1 sequence (P19328 whole entry): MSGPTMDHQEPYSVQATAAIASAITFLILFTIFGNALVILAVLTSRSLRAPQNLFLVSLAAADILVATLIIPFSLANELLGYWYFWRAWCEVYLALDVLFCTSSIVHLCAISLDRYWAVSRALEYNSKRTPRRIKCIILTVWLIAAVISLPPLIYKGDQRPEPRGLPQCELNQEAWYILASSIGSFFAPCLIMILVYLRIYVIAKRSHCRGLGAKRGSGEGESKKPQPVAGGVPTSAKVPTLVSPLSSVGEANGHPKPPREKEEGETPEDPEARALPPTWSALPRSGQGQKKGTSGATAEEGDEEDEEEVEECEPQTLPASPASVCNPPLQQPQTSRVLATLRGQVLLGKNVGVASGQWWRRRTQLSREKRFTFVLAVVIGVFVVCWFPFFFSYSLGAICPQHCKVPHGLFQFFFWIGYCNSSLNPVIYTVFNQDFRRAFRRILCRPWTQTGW
T1 sequence (P22909 whole entry): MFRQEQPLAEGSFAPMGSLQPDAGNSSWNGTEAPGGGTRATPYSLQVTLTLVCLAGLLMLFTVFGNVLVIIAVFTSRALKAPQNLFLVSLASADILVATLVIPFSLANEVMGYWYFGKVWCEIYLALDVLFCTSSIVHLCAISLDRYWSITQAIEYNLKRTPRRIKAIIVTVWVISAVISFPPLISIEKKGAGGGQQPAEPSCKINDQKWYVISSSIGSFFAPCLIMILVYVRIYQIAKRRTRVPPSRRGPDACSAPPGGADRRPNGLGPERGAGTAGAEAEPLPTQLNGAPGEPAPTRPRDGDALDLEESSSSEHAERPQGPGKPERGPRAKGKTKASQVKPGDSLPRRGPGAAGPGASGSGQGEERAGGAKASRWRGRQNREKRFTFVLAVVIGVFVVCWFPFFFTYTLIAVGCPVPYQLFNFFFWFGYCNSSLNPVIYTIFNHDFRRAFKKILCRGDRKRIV
Description: Binding affinity against alpha-2 adrenergic receptor in rat brain using [3H]- clonidine.

Assay [2] deals with GABA-A receptor; anion channel. Description: Displacement of [3H]GABA from rat brain Gamma-aminobutyric acid receptor. The procedure, abridged:
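GABA binding in membranes of rat whole brain minus cerebellum and brain stem (male Long-Evans, 150–250 g), using [3H]-GABA at 25 nM final. GABA at 1 mM final was the reference. IC50 from four or five concentrations by nonlinear curve fitting.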

For assay [3], the target named is T2, Serotonin 2 (5-HT2) receptor (Rattus norvegicus, UniProt P30994+P08909+P14842). Description: Binding affinity towards 5-hydroxytryptamine 2 receptor using [3H]- spiroperidol. The class given is protein assay. The procedure, abridged:
(§1)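 Serotonin-2 sites in rat cerebral cortex membranes (male Long-Evans, 150–250 g) with [3H]spiroperidol at 0.2 nM final. (+)-Butaclamol at 1.0 μM final was the reference. IC50 from four or five concentrations by nonlinear curve fitting.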

The target of assay [4] is Beta-1 adrenergic receptor (Rattus norvegicus, UniProt P18090). Description: Binding affinity against the beta-1 adrenergic receptor using [3H]- DHA. The procedure, abridged: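 β1 sites in rat cerebral cortex membranes (male Long-Evans, 150–250 g) with [3H]dihydroalprenolol at 0.5 nM final. (-)-Alprenolol at 1 μM final defined the reference. IC50 from four or five concentrations by nonlinear curve fit.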

In assay [5] the target is Beta-2 adrenergic receptor (Rattus norvegicus, UniProt P10608). As to the kind of experiment: Binding affinity against the beta-2 adrenergic receptor using [3H]- DHA. The procedure, abridged:
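β2 sites in rat cerebellum membranes (male Long-Evans, 150–250 g) with [3H]dihydroalprenolol at 0.5 nM final. (-)-Alprenolol at 1 μM final defined the reference. IC50 from four or five concentrations by nonlinear curve fit.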

Assay [6] deals with Canis familiaris. As to the kind of experiment: Emesis test in dogs was determined when administered perorally. The class given is functional. The settings on record: Canis lupus familiaris, po; read-out: MED. The procedure, abridged:
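Fasted dogs (7–12 kg), normally three per dose, were dosed orally and observed hourly for up to 6 h for emesis and other autonomic or behavioural signs. The minimal effective dose was the lowest dose producing emesis in any animal.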

For assay [7], the system named is Rattus norvegicus. Description: Compound was tested for serum prolactin assay method in rats at 1 mg/kg dose after peroral administration. It counts as functional. The settings on record: route oral. The procedure, abridged: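 Seven-week-old male Sprague–Dawley rats, five per group, were dosed orally and killed by decapitation 1 h later. Serum prolactin from trunk blood was measured by radioimmunoassay with [125I]-PRL and expressed as % of control (mean ± SEM).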

Assay [8] deals with Rattus norvegicus. As to the kind of experiment: Inhibition of conditional avoidance in rats after peroral administration. It counts as functional. The settings on record: po. The procedure, abridged: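 Fasted male Wistar rats (150–250 g) were trained to jump to a platform at a buzzer to avoid grid shock (1.1 mA/s). After oral dosing they were tested every 20 min for 6 h over 19 trials, 10 rats per dose, each rat used once. Peak effect was the mean of the four consecutive trials with the largest effect, computed from response latency. ED50 read graphically from at least three doses.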

Assay [9] is filed under the species Rattus norvegicus. As to the kind of experiment: Compound was tested for adenylate cyclase activity in rat corpus striatum. The class given is functional. The procedure, abridged:
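Rat corpus striatum homogenates from male Long–Evans rats (200–300 g) were incubated with dopamine held at 20 μM while test compound concentration was varied. Cyclic AMP formed was measured by radioimmunoassay, with assays run in triplicate.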

Assay [10] has as its target Serotonin 1 (5-HT1) receptor (Rattus norvegicus, UniProt P28564+P30940+P19327+P28565). Description: Binding affinity against the serotonin-1 receptor using [3H]- 5-HT. It counts as protein assay. The procedure, abridged: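 Serotonin-1 binding in rat cortex membranes (male Long-Evans, 150–250 g) with [3H]-5-HT at 2.0 nM final. (+)-Butaclamol at 1 μM final was the reference. IC50 from four or five concentrations by nonlinear curve fit.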

The test system of assay [11] is Rattus norvegicus. As to the kind of experiment: Compound was tested for its effect on Dopamine turnover in rat at dose of 64 mg/kg ip. It counts as functional. Particulars: route intraperitoneal. The procedure, abridged:
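Rats were given compound or vehicle ip 30 min before α-methyl-p-tyrosine (250 mg/kg ip) and killed 4 h later. Brain NE and DA were measured spectrofluorometrically, with at least five determinations per value, and expressed as % of vehicle-treated levels ± SEM.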

Assay [12] concerns the target T2, Serotonin 2 (5-HT2) receptor. Description: Binding affinity towards 5-hydroxytryptamine 2 receptor in rat brain using [3H]spiroperidol. The class given is tissue-based. The procedure, abridged: as §1
Assay [13] in a line: Inhibition of sidman avoidance in rats after peroral administration.

pIC50: −log10 of the molar value.

Chain of Beta-2 adrenergic receptor (P10608 whole entry): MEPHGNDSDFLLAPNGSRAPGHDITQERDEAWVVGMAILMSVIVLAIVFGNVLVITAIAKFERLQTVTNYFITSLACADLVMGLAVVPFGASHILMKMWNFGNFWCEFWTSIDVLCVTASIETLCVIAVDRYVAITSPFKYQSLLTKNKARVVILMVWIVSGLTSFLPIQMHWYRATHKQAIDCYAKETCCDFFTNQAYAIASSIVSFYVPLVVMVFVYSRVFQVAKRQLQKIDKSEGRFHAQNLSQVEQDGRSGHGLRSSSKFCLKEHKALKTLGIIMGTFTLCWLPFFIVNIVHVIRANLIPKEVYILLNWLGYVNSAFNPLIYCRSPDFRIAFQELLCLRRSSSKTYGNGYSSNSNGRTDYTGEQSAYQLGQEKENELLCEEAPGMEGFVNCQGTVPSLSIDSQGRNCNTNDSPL
Chain of Beta-1 adrenergic receptor (P18090 whole entry): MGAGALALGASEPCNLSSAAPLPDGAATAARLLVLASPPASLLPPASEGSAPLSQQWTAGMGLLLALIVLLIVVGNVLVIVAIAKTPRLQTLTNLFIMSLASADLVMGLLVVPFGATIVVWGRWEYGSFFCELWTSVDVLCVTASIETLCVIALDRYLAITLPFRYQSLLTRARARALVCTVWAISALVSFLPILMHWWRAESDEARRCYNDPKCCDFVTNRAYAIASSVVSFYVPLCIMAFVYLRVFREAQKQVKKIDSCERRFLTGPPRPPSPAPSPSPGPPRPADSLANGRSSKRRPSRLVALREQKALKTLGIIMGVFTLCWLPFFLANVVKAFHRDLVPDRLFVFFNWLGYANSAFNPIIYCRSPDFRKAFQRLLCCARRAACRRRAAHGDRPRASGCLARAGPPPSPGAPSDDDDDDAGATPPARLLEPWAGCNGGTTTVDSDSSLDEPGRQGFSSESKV

As for `Cc1nn(C)c(N)c1C(=O)c1ccccc1F`, the half-maximal inhibitory concentration (IC50) in assay [1] is above 10 µM. For the same compound, in assay [2], the negative-log IC50 (pIC50) is below 5.00.
Consider `CCN(CC)CC(=O)Nc1c(C(=O)c2ccccc2F)c(C)nn1C`, for which the concentration for half-maximal inhibition (IC50) in assay [3] and in [10] was above 10 µM in each case. The pIC50 in assay [4], in assay [5] and in assay [9] was below 5.00 in each case. For the same compound, the minimal effective dose in [6] came to 56 mg/kg. Further, the Control in [7] is on record as 87.4%. For the same compound, in [8], the ED50 is 18 mg/kg.
As for `Cc1nn(C)c(NC(=O)CNCCCN2CCCCC2C)c1C(=O)c1ccccc1F` (stereo unspecified), the half-inhibitory concentration (IC50) in assay [1] and in assay [12] was above 10 µM in each case. Moreover, the negative logarithm of the IC50 (pIC50) in assay [2] and in assay [9] was below 5.00 in each case. Further, the Control in assay [11] is reported as 96.6%. The same compound had an ED50 in assay [13] of 21.3 mg/kg.
